Experimental findings from ChEMBL document CHEMBL3351336, “Synthesis and evaluation of novel triazoles and mannich bases functionalized 1,4-dihydropyridine as angiotensin converting enzyme (ACE) inhibitors” (Bioorg Med Chem, 2014) are described below.

Calls of active or inactive are those of the source. No cut-off for these calls is given here.

Assay [1] concerns the target T1, Angiotensin-converting enzyme (Oryctolagus cuniculus) (UniProt P12822).
T1 sequence (whole entry): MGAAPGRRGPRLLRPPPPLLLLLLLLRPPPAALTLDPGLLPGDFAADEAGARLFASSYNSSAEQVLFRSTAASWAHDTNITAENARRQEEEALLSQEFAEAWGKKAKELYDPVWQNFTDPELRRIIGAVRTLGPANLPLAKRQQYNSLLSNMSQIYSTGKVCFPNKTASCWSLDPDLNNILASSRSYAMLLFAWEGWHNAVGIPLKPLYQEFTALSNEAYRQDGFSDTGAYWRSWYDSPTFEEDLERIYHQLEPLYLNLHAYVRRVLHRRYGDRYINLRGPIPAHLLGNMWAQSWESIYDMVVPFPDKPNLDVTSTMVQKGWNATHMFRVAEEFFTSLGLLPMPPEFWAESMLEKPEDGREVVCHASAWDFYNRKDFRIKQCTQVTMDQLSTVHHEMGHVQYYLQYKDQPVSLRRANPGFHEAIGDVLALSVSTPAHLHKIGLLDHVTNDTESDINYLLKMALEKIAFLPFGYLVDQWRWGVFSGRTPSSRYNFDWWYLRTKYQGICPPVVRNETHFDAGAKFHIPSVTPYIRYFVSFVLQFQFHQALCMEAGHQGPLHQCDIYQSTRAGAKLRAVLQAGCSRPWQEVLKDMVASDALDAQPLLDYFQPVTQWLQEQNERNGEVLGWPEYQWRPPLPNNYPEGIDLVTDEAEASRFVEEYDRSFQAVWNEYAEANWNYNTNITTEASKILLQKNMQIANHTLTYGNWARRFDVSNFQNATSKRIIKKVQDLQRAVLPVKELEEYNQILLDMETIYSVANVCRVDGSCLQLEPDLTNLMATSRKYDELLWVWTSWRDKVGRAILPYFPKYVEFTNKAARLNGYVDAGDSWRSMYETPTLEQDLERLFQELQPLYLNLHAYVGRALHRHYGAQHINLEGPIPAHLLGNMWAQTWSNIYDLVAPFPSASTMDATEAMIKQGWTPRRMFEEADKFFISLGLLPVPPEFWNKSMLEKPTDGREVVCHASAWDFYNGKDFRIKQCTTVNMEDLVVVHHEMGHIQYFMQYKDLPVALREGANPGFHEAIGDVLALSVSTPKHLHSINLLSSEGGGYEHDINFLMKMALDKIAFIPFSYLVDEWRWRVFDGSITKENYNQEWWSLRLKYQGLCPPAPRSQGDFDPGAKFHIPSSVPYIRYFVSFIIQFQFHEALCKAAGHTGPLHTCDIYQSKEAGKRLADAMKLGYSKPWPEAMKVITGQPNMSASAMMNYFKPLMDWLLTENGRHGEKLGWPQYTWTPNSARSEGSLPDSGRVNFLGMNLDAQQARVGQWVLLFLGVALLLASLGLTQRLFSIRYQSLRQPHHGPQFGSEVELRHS
Put plainly: (§1) Inhibition of rabbit lung ACE using hippuryl-histidyl-leucine as substrate assessed as release of hippuric acid incubated for 10 mins prior to substrate addition measured after 30 mins by spectrophotometry.

A further assay concerns A549. The assay is described as follows: Cytotoxicity against human A549 cells after 24 hrs by MTT assay. The format is cell-based. Conditions: A549, 24 h. The procedure, abridged: (§2)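 Cells kept in DMEM with 10% heat-inactivated FBS, penicillin, streptomycin and 2 mM L-glutamine at 37 °C, 5% CO2, passaged every 2–3 days. 1 × 10^4 cells/well seeded, grown 24 h, then exposed to compounds (10 µM–1000 µM) beside vehicle control for 24 h. MTT added for 4 h, formazan dissolved in DMSO, absorbance read at 540 nm; survival versus control, EC50 by probit analysis.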

The target in assay [2] is T2, Angiotensin-converting enzyme (Oryctolagus cuniculus, UniProt P12822).
T2 sequence (P12822 whole entry): T1 sequence (whole entry)
Described as §1.

For a further assay, the system named is HEK293. The assay is described as follows: Cytotoxicity against human HEK293 cells after 24 hrs by MTT assay. To be noted: HEK293, 24 h. It counts as cell-based. The procedure, abridged:
as §2

As for `CCOC(=O)C1=C(C)NC(C)=C(C(=O)OCC)C1c1cc(Br)cc(Br)c1OCC#CCN1CCN(c2ccccn2)CC1`, the inhibition entry in assay [1] is “inactive”.
Consider `CCOC(=O)C1=C(C)NC(C)=C(C(=O)OCC)C1c1cc(Br)cc(Br)c1OCC#CCN1CCN(CCO)CC1`, for which the half-maximal inhibitory concentration (IC50) in the assay on A549 was more than 1000 µM; in assay [2], 0.928 µM; in the assay with HEK293, more than 1000 µM. Besides, the inhibition result in assay [1] was “Dose-dependent effect”.
Consider `CCOC(=O)C1=C(C)NC(C)=C(C(=O)OCC)C1c1cc(Br)cc(Br)c1OCc1cn(CC(=O)NCCC(=O)O)nn1`, for which the inhibition result in assay [1] is “inactive”.
Same read-out and setting: under `CCOC(=O)C1=C(C)NC(C)=C(C(=O)OCC)C1c1cc(Br)ccc1OCc1cn(CC(=O)Nc2nnc(C(F)(F)F)s2)nn1` stands “inactive”; under `CCOC(=O)C1=C(C)NC(C)=C(C(=O)OCC)C1c1cc(Br)cc(Br)c1OCc1cn(CC(=O)Nc2ccc(SC(F)(F)F)cc2)nn1`, “inactive”.
For `CCOC(=O)C1=C(C)NC(C)=C(C(=O)OCC)C1c1cccc(OC)c1OCc1cn(CCC(F)(F)C(F)(F)C(F)(F)C(F)(F)C(F)(F)C(F)(F)C(F)(F)C(F)(F)F)nn1`, the 50% inhibitory concentration (IC50) in the assay on A549 was more than 1000 µM; in assay [2], 0.653 µM; in the assay on HEK293, more than 1000 µM. Moreover, the inhibition result in assay [1] was “Dose-dependent effect”.
Turning to `CCOC(=O)C1=C(C)NC(C)=C(C(=O)OCC)C1c1cc(Br)cc(Br)c1OCc1cn(CC(=O)NC2CC2)nn1`, in assay [1], the inhibition entry is “inactive”.
Still for that read-out and setting: under `CCOC(=O)C1=C(C)NC(C)=C(C(=O)OCC)C1c1cc(Br)cc(Br)c1OCc1cn(CC(=O)Nc2cccc(C(=O)O)c2)nn1` stands “inactive”; under `CCOC(=O)C1=C(C)NC(C)=C(C(=O)OCC)C1c1cc(Br)cc(Br)c1OCC#CCN1CCN(c2ccc(F)cc2)CC1`, “inactive”.
As for `CCOC(=O)C1=C(C)NC(C)=C(C(=O)OCC)C1c1cccc(OC)c1OCc1cn(CC(=O)Nc2nc3ccc(F)cc3s2)nn1`, the IC50 is more than 1000 µM in the assay with A549, 0.713 µM in assay [2] and more than 1000 µM in the assay with HEK293. Moreover, the inhibition entry in assay [1] was “Dose-dependent effect”.
In the case of `COc1cccc2c1C(=O)c1c(O)c3c(c(O)c1C2=O)C[C@@](O)(C(=O)CO)C[C@@H]3O[C@H]1C[C@H](N)[C@H](O)[C@H](C)O1` [DOXORUBICIN], the 50% inhibitory concentration (IC50) is 2.6 µM with A549 and 0.69 µM with HEK293.
As for `CCOC(=O)C1=C(C)NC(C)=C(C(=O)OCC)C1c1cc(Br)ccc1OCC#CCN1CCN(c2ccccn2)CC1`, the inhibition result in assay [1] is “inactive”.
For `CCOC(=O)C1=C(C)NC(C)=C(C(=O)OCC)C1c1cccc(OC)c1OCc1cn(CC(=O)Nc2nnc(C(F)(F)F)s2)nn1`, the IC50 in the assay on A549 is more than 1000 µM; in assay [2] it was 0.409 µM; in the assay on HEK293 it was more than 1000 µM. Besides, the inhibition entry in assay [1] was “Dose-dependent effect”.
Consider `CCOC(=O)C1=C(C)NC(C)=C(C(=O)OCC)C1c1cccc(OC)c1OCC#CCN1CCN(C)CC1`, for which the inhibition result in assay [1] is “inactive”.
On the same count and under the same terms, as for `CCOC(=O)C1=C(C)NC(C)=C(C(=O)OCC)C1c1cc(Br)cc(Br)c1OCC#CCN1CCN(C)CC1`, the entry is “inactive”.
On the same count and under the same terms, as for `CCOC(=O)C1=C(C)NC(C)=C(C(=O)OCC)C1c1cc(Br)cc(Br)c1OCc1cn(CC(=O)NCc2ccc(OC(F)(F)F)cc2)nn1`, the entry is “inactive”.
For `NCCCC[C@H](N[C@@H](CCc1ccccc1)C(=O)O)C(=O)N1CCC[C@H]1C(=O)O` [LISINOPRIL ANHYDROUS], in assay [2], the IC50 was determined as 0.281 µM.
`CCOC(=O)C1=C(C)NC(C)=C(C(=O)OCC)C1c1cc(Br)ccc1OCC#CCN1CCOCC1`: the inhibition result in assay [1] was “inactive”.
On the same count and under the same terms, as for `CCOC(=O)C1=C(C)NC(C)=C(C(=O)OCC)C1c1cccc(OC)c1OCC#CCN1CCOCC1`, the entry is “inactive”; as for `CCOC(=O)C1=C(C)NC(C)=C(C(=O)OCC)C1c1cccc(OC)c1OCC#CCN1CCN(c2ccccc2)CC1`, “inactive”.
Same read-out and setting: as for `CCOC(=O)C1=C(C)NC(C)=C(C(=O)OCC)C1c1cccc(OC)c1OCC#CCN1CCC(C(=O)OCC)CC1`, the entry is “inactive”.
The same measure, in the same setting: as for `CCOC(=O)C1=C(C)NC(C)=C(C(=O)OCC)C1c1cc(Br)ccc1OCc1cn(CC(=O)NC2CCCCC2)nn1`, the entry is “inactive”.
For `CCOC(=O)C1=C(C)NC(C)=C(C(=O)OCC)C1c1cccc(OC)c1OCC#CCN1CCCC1`, in assay [1], the inhibition entry was “inactive”.
